Source: ChEMBL document CHEMBL2401738, “Construction and functionalization of pyranone ring fused with pyran moiety: design and synthesis of novel pyrano[4,3-b]pyran-5(4H)-ones as potential inhibitors of sirtuins” (Bioorg Med Chem Lett, 2013)
pIC50: −log10 of the molar value.

Assays:
Saccharomyces cerevisiae [1] = experiment: Inhibition of Saccharomyces cerevisiae TEL::URA3 SIR2-mediated URA3 reporter gene silencing at 50 uM after 24 to 48 hrs in presence of 5-FOA relative to control
How it was run: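 Yeast strain with telomere-integrated URA3 reporter. Sir2 silencing of URA3 allows growth in 5-fluoroorotic acid, and inhibition of the yeast SIRT1 homologue Sir2 is scored by reduced growth in 5-FOA. Stereoisomer mixtures were tested unseparated at a single fixed concentration of 50.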

Saccharomyces cerevisiae [2] = experiment: (§1) Inhibition of Saccharomyces cerevisiae TEL::URA3 SIR2-mediated URA3 reporter gene silencing after 24 to 48 hrs in presence of 5-FOA
How it was run: (§2)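 Yeast cell-based reporter silencing assay with URA3 integrated in the telomeric region. Sir2-mediated silencing of URA3 permits growth in 5-fluoroorotic acid, so Sir2 inhibition is read as loss of growth on 5-FOA. Compounds were tested as unseparated stereoisomer mixtures over a dose range, and IC50 was taken from the dose-response.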

[3] = as §1; how it was run: as §2

inhibition (Saccharomyces cerevisiae [1])	inhibition (Saccharomyces cerevisiae [2])	pIC50 [3]	Compound
1.01%			CCCCC#Cc1c(-c2ccccc2)oc(=O)c2c1OC1=C(C(=O)CC(C)(C)C1)C2c1cccc(O)c1 (configuration not stated)
15.3%			CC1(C)CC(=O)C2=C(C1)Oc1c(I)c(-c3ccccc3)oc(=O)c1C2c1ccco1 (configuration not stated)
3.3%			CC1(C)CC(=O)C2=C(C1)Oc1c(-c3ccccc3)c(-c3ccccc3)oc(=O)c1C2c1cccc(O)c1 (configuration not stated)
25.3%			CC1(C)CC(=O)C2=C(C1)Oc1c(I)c(C3(O)CCCCC3)oc(=O)c1C2c1ccc(F)cc1 (configuration not stated)
1.51%			CCOC(=O)C1=C(C)Oc2c(-c3ccc(O)cc3)c(-c3ccccc3)oc(=O)c2C1c1cccc(F)c1 (configuration not stated)
0.5%			CCOC(=O)C1=C(C)Oc2c(I)c(-c3ccccc3)oc(=O)c2C1c1cccc(F)c1 (configuration not stated)
49.5%			CC1(C)CC(=O)C2=C(C1)Oc1c(I)c(-c3ccccc3)oc(=O)c1C2c1ccc(F)cc1 (configuration not stated)
43.9%	Dose-dependent effect	4.11	CCC1C2=C(CC(C)(C)CC2=O)Oc2c(I)c(-c3ccccc3)oc(=O)c21 (configuration not stated)
32.4%			COc1ccc(C2C3=C(CC(C)(C)CC3=O)Oc3c(I)c(-c4ccccc4)oc(=O)c32)cc1 (configuration not stated)
43.2%			CC1(C)CC(=O)C2=C(C1)Oc1c(I)c(-c3ccccc3)oc(=O)c1C2c1cccs1 (configuration not stated)
